The values below come from ChEMBL document CHEMBL1165965, “Synthesis and structure-activity relationships of 1,2,3,4-tetrahydropyrido[2,3-b]pyrazines as potent and selective inhibitors of the anaplastic lymphoma kinase” (Bioorg Med Chem, 2010).

The target of assay [1] is Angiopoietin-1 receptor (Homo sapiens) (UniProt Q02763). The assay is described as follows: Inhibition of TIE2 at 1 uM.
Assay [2] addresses Activin receptor type-2B (Homo sapiens) (UniProt Q13705). The assay is described as follows: Inhibition of ACVR2B at 1 uM. An outline of the steps:
(§1)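 Ambit KINOMEscan screen at a single concentration across a 250–400 kinase panel, recorded as percent inhibition. Selectivity was expressed as S(90), the fraction of kinases inhibited >90%.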

Assay [3] has as its target T1, Aurora kinase C (Homo sapiens) (UniProt Q9UQB9).
T1 sequence (whole entry): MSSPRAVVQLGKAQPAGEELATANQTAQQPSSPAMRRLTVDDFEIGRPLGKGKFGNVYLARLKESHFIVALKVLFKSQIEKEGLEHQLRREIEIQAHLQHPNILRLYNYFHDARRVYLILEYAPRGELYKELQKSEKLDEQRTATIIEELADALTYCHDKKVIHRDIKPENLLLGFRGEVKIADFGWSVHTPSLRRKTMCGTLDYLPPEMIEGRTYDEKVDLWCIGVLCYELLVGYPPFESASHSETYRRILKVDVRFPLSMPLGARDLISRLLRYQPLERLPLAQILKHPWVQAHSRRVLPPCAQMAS
The assay is described as follows: Inhibition of AURKC at 1 uM. An outline of the steps: as §1

Assay [4] addresses Calcium/calmodulin-dependent protein kinase type 1G (Homo sapiens) (UniProt Q96NX5). Briefly: Inhibition of CAMK1G at 1 uM. In a few lines: as §1
Assay [5] has as its target Calcium/calmodulin-dependent protein kinase kinase 1 (Homo sapiens) (UniProt Q8N5S9). Briefly: Inhibition of CAMKK1 at 1 uM. An outline of the steps: as §1
Assay [6] concerns the target T2, Ephrin type-B receptor 3 (Homo sapiens) (UniProt P54753).
T2 sequence (whole entry): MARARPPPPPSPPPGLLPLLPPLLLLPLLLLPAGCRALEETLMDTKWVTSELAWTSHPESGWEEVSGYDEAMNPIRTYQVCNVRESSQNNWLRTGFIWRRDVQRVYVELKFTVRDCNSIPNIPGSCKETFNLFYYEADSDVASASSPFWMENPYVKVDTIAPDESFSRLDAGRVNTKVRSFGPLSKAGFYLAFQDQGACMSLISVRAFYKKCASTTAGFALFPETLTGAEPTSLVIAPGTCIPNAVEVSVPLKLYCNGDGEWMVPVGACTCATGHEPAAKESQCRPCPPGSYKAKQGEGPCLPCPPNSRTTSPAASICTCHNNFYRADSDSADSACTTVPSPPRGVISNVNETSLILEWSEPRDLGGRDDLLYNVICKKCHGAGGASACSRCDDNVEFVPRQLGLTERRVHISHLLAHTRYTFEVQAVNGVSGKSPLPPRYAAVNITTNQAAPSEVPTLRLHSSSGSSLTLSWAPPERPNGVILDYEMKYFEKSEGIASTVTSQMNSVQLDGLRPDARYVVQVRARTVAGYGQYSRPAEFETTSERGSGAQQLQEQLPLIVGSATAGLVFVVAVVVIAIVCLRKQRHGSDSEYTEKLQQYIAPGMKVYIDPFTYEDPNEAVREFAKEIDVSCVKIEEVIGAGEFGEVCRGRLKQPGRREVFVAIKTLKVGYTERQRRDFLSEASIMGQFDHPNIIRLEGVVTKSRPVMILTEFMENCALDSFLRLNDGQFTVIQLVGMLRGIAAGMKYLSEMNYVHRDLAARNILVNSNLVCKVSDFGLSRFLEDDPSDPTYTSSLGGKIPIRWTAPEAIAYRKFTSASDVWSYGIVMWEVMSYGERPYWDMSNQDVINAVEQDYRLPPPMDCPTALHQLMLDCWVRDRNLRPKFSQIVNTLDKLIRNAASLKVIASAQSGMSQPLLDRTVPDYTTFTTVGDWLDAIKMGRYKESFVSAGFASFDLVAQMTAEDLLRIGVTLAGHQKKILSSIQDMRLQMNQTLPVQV
Briefly: Inhibition of EPHB3 at 1 uM. In a few lines: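 Single-concentration screen using Ambit Bioscience KINOMEscan technology across a panel of 250–400 kinases. Per-kinase inhibition from this screen was summarized as S(90), the fraction of kinases inhibited by more than 90%.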

Assay [7] has as its target Tyrosine-protein kinase Fgr (Homo sapiens) (UniProt P09769). Briefly: Inhibition of FGR at 1 uM. An outline of the steps:
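Single-concentration screen on the Ambit KINOMEscan platform, run against a panel of 250–400 kinases. Per-kinase inhibition was also summarized as S(90), the fraction of kinases inhibited by more than 90%.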

Assay [8] addresses Serine/threonine-protein kinase 24 (Homo sapiens) (UniProt Q9Y6E0). Briefly: Inhibition of MST3 at 1 uM.
For assay [9], the target named is T3, Ephrin type-B receptor 6 (Homo sapiens) (UniProt O15197).
T3 sequence (whole entry): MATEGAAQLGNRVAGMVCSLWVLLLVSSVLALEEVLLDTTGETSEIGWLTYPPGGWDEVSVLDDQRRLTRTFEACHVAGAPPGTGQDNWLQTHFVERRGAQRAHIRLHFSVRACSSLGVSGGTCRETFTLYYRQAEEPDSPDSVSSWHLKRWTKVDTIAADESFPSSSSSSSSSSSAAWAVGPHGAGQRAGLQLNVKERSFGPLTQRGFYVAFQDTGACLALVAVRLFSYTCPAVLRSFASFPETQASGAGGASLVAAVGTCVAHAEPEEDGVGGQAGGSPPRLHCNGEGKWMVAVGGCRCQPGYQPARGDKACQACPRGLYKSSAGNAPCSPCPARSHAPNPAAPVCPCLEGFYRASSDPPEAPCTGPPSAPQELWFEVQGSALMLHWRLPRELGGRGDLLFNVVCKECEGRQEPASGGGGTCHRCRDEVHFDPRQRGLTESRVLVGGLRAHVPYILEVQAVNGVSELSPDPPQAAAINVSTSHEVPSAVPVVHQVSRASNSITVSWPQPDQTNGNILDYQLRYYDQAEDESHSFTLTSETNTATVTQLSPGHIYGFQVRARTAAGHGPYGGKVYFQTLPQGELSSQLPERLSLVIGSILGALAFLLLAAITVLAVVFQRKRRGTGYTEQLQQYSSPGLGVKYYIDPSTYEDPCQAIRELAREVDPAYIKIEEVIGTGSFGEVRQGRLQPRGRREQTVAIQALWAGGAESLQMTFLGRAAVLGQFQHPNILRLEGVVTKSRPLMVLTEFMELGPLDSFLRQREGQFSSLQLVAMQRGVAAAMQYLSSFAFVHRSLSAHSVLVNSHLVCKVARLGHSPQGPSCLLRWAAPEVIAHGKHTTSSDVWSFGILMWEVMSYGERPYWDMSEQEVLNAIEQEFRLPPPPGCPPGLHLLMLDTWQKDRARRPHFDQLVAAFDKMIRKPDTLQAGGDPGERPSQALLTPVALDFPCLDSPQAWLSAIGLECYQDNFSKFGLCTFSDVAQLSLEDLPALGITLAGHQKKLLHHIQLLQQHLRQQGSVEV
The assay is described as follows: Inhibition of EPHB6 at 1 uM.

Chain of Serine/threonine-protein kinase 24 (Homo sapiens) (Q9Y6E0 whole entry, looked up): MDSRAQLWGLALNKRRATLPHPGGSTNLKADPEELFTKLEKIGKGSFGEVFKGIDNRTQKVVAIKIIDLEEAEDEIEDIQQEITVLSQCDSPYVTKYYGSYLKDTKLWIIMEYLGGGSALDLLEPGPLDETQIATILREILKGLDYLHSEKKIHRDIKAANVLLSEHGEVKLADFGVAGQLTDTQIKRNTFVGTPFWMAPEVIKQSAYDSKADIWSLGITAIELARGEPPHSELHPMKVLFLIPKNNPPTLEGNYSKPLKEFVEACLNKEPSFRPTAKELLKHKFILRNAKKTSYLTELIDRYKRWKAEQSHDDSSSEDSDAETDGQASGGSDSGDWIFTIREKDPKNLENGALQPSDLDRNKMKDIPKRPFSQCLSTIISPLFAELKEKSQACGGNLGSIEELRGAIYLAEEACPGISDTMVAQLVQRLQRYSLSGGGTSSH
Chain of Angiopoietin-1 receptor (Homo sapiens) (Q02763 whole entry): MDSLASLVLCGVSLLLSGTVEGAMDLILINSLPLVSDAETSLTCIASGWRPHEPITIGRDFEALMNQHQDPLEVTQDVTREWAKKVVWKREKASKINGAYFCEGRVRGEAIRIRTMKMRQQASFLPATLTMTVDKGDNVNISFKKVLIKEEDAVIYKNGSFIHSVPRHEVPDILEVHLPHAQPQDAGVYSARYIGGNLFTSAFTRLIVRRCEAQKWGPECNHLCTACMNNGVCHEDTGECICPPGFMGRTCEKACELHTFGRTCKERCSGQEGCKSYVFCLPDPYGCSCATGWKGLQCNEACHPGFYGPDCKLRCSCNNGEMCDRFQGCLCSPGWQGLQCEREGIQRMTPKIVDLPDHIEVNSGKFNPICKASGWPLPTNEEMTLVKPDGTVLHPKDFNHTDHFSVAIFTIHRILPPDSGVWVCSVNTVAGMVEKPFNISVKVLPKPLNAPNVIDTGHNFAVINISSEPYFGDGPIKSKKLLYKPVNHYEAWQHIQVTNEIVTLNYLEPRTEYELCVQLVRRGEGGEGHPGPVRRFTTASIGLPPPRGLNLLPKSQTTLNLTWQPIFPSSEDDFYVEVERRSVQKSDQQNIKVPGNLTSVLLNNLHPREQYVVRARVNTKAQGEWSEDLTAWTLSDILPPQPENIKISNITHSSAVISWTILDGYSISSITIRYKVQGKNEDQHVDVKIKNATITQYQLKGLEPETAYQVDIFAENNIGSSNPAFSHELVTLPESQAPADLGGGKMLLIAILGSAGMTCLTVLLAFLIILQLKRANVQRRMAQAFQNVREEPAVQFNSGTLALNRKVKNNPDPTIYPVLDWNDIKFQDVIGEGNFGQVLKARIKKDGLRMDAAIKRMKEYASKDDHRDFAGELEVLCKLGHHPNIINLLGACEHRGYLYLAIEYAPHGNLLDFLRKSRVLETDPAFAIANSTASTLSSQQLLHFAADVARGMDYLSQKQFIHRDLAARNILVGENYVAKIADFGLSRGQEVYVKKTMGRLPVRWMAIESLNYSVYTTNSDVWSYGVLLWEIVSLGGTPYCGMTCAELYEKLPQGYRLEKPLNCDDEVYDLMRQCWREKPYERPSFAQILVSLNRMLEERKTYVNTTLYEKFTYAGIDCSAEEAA
Chain of Calcium/calmodulin-dependent protein kinase kinase 1 (Homo sapiens) (Q8N5S9 whole entry, looked up): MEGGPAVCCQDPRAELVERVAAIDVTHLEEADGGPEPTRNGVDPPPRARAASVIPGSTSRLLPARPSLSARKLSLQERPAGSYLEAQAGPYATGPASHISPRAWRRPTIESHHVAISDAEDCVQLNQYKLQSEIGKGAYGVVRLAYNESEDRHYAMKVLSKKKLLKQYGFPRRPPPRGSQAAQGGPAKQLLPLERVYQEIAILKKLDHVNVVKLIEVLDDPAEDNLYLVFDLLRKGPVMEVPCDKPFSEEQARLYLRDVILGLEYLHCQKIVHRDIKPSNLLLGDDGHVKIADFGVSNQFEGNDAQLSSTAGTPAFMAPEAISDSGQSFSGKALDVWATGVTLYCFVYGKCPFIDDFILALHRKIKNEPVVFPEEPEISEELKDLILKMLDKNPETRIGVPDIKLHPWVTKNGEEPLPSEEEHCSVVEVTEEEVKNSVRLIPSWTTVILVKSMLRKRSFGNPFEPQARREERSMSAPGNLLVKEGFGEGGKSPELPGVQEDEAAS
Chain of Tyrosine-protein kinase Fgr (Homo sapiens) (P09769 2-529 limits assumed): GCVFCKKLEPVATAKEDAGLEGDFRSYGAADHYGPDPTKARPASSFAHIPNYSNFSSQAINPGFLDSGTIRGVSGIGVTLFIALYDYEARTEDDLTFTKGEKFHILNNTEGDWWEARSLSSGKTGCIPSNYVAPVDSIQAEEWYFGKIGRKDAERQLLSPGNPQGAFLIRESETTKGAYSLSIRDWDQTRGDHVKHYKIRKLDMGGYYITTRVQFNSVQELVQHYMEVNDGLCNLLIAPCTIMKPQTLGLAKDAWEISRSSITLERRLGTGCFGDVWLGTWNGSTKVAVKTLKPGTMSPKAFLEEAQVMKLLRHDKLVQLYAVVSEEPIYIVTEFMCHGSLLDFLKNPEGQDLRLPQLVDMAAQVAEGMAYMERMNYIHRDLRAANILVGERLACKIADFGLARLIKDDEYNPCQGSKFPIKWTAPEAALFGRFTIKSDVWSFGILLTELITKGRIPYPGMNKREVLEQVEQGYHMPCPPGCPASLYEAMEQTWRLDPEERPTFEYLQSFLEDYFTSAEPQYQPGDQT
Chain of Calcium/calmodulin-dependent protein kinase type 1G (Homo sapiens) (Q96NX5 whole entry): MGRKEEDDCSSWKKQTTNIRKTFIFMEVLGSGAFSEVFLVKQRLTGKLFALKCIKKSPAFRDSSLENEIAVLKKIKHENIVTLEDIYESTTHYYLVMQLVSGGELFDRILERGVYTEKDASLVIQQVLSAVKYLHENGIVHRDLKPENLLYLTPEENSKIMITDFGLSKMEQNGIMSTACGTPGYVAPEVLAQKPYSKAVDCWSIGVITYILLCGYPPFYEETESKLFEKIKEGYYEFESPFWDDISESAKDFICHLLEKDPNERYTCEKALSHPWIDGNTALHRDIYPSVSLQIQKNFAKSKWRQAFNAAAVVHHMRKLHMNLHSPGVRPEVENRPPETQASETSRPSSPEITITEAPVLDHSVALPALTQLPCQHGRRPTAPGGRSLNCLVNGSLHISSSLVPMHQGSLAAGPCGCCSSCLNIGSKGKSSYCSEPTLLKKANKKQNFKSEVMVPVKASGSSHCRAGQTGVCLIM
Chain of Activin receptor type-2B (Homo sapiens) (Q13705 whole entry): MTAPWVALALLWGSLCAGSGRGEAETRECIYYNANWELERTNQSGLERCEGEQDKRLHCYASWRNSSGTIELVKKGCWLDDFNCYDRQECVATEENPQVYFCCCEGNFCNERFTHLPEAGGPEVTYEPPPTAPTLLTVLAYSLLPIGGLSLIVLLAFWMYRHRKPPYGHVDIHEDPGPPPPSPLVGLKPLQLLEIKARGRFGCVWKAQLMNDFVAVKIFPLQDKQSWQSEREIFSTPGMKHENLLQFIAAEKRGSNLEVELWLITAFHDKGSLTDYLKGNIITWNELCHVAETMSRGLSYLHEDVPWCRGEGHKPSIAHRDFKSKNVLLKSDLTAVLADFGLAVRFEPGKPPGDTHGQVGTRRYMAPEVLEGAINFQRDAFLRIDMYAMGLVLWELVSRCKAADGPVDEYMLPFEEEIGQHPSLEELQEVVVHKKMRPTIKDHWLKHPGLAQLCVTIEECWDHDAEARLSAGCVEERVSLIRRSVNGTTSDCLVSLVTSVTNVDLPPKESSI

Turning to `O=C(c1ccc(-c2cnc3c(c2)N(Cc2cc(Cl)ccc2C(F)(F)F)CCN3)cc1)N1CCCCC1`, the inhibition in assay [1], in assay [2], in assay [3], in assay [4], in assay [5] and in [6] was below 50% throughout. Further, the inhibition in [7] was below 50%.

For the compound `CN1CCN(c2ccc(-c3cnc4c(c3)N(Cc3c(F)ccc(F)c3Cl)CCN4)cn2)CC1`, the inhibition in [8], in assay [1], in [2], in assay [3], in assay [4] and in assay [5] was below 50% each time. The inhibition was below 50% in assay [6], 95% in [9] and below 50% in assay [7].

`COC1CCN(C(=O)c2ccc(-c3cnc4c(c3)N(Cc3cc(Cl)ccc3C(F)(F)F)CCN4)cc2)CC1`: the inhibition is below 50% in [1]; below 50% in assay [2]; 79.5% in assay [3]; below 50% in assay [4]; below 50% in [5]; below 50% in [6]. In assay [7], the inhibition was below 50%.

Take `O=C(O)c1ccc(-c2cnc3c(c2)N(Cc2cc(Cl)ccc2C(F)(F)F)CCN3)cc1`: the inhibition in assay [1], in [2], in assay [3], in assay [4], in assay [5] and in [6] was below 50% in each case. In addition, in [7], the inhibition is below 50%.

As to `FC(F)(F)c1ccc(Cl)cc1CN1CCNc2ncc(-c3ccnc(N4CCNCC4)c3)cc21`, the inhibition in assay [8] was below 50%; in assay [1] it was below 50%; in assay [2] it was below 50%; in [3], 92%; in assay [4], below 50%; in assay [5], below 50%. For the same compound, the inhibition is below 50% in assay [6], 97% in assay [9] and below 50% in assay [7].

Take `CN1CCN(c2ccc(-c3cnc4c(c3)N(Cc3cc(Cl)ccc3Cl)CCN4)cn2)CC1`: the inhibition in [8], in [1], in assay [2], in assay [3], in [4] and in assay [5] was below 50% throughout. For the same compound, the results for the inhibition in [6], in assay [9] and in [7] were below 50%, 76% and below 50%, respectively.

As for `O=C(c1ccc(-c2cnc3c(c2)N(Cc2cc(Cl)ccc2C(F)(F)F)CCN3)cc1)N1CCC(N2CCCC2)CC1`, the inhibition was below 50% in [1]; below 50% in assay [2]; 96.9% in [3]; below 50% in assay [4]; below 50% in assay [5]; below 50% in [6]. For the same compound, the inhibition in [7] is below 50%.

Regarding `CN1CCN(c2ccc(-c3cnc4c(c3)N(Cc3cc(Cl)ccc3C(F)(F)F)CCN4)cn2)CC1`, the inhibition in [8], in [1], in [2], in assay [3], in assay [4] and in assay [5] was below 50% each time. Further, the inhibition was below 50% in assay [6], 89% in assay [9] and below 50% in assay [7].

On to `CC(=O)N1CCN(c2cc(-c3cnc4c(c3)N(Cc3cc(Cl)ccc3C(F)(F)F)CCN4)ccn2)CC1`, for which the inhibition in [8] is below 50%; in [1] it was below 50%; in assay [2], below 50%; in [3] it was 89%; in assay [4] it was below 50%; in assay [5], below 50%. The results for the inhibition in assay [6], in [9] and in assay [7] were below 50%, 92% and below 50%, respectively.

On to `CN1CCN(c2ccc(-c3cnc4c(c3)N(Cc3cc(F)ccc3F)CCN4)cn2)CC1`, for which the inhibition in assay [8], in [1], in [2], in assay [3], in [4] and in assay [5] was below 50% each time. Moreover, the inhibition was below 50% in assay [6], 68% in assay [9] and below 50% in assay [7].
